Series [1] has as its system Mus musculus. Briefly: Acute toxicity in ICR mouse assessed as abnormal activity at 240 mg/kg, ip measured for 14 days. It is filed as organism-based. Conditions: in vivo, 336 h. A digest of the protocol:
(§1)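 Female ICR mice, single intraperitoneal injection at 585.9, 468.8, […], 300 or 240 mg/kg, or vehicle control, n = 10 per group. Deaths counted at 1 h, 4 h, daily on days 1-4 and over days 5-14. Eating, drinking, body weight and activity observed for 14 days, with survival (%) taken on day 14. LD50 calculated from mortality.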

In series [2] the test system is Mus musculus. Description: Acute toxicity in ICR mouse assessed as death at 240 to 300 mg/kg, ip measured after 5 to 14 days. Type of series: organism-based. Conditions: in vivo. The gist of the method: as §1
Series [3] has as its system HCT-116. Briefly: Selectivity index, ratio of GI50 for rat IEC-18 cells to GI50 for human HCT116 cells. Type of series: functional. The gist of the method:
(§2)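 HCT116 and rat IEC-18 cells incubated 48 h over a 0–5 µM range. Viability measured by MTT and expressed as % of control. GI50 taken from the inhibition curves; three independent experiments.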

Series [4] in a line: Downregulation of Bcl2 expression in human HCT116 cells after 48 hrs by western blot analysis. Type of series: functional, cell-based. Conditions: HCT-116. The gist of the method:
(§3)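 HCT116 cells treated 48 h with or without compound. Western blots probed for Bax, Bcl-2, cleaved caspase-3 and PARP. Band intensities relative to β-actin by densitometry; means ± SD from three separate experiments.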
For orientation: Immunoblotting shows a protein as a band on a membrane.

Series [5] is described as follows: Cytotoxicity against rat IEC-18 cells assessed as survival after 48 hrs by MTT assay. It is filed as cell-based. A digest of the protocol: as §2
In a further series the target is Histone deacetylase 1 (Homo sapiens, UniProt Q13547). Briefly: Inhibition of recombinant human HDAC1 using Boc-Lys (Ac)-AMC as substrate after 60 mins by fluorometric analysis.
A further series relates to SW480. Briefly: Antiproliferative activity against human SW480 cells assessed as cell viability after 48 hrs by MTT assay. Type of series: functional, cell-based. Conditions: SW480, 48 h.
For series [6], the system named is HCT-116. Description: Antiproliferative activity against human HCT116 cells assessed as cell death at 5 uM after 48 hrs by MTT assay. It is filed as functional, cell-based. A digest of the protocol: as §2
(Tetrazolium dyes change colour on reduction, which living cells bring about.)

Series [7] concerns Mus musculus. Briefly: Toxicity in BALB/c mouse xenografted with human HCT116 cells assessed as body weight change at 45 mg/kg, ip measured twice per week over 22 days. Type of series: organism-based, HCT-116. Conditions: in vivo, 528 h. Background: Xenograft models place foreign cells or tissue in a host animal.
For series [8], the target named is Cellular tumor antigen p53 (Homo sapiens) (UniProt P04637). Description: Activation of p53 in human HCT116 cell at 0.1 to 5 uM after 12 hrs by western blot analysis. Type of series: cell-based. As to conditions: HCT-116. A digest of the protocol: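 HCT116 cells exposed 12 h to compound or vehicle, then lysed on ice in PBS with 1% NP-40, 0.5% deoxycholate, 0.1% SDS and protease inhibitors. Up to 50 µg protein run on SDS-PAGE and immunoblotted for phospho-p53 (Ser15), p53 and p21. Bands quantified by densitometry against β-actin; mean ± SD of three experiments.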

For series [9], the system named is Mus musculus. Briefly: Acute toxicity in ICR mouse assessed as death at 240 mg/kg, ip measured for 14 days. Conditions: in vivo, 336 h. Type of series: organism-based. The gist of the method: as §1
The test system of series [10] is HCT-116. Briefly: Induction of DNA damage in human HCT116 cells assessed as histone H2AX phosphorylation at S139 at 1 to 5 uM after 12 hrs by western blot analysis. It is filed as functional, cell-based. A digest of the protocol:
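DNA-damage marker. HCT116 cells treated 12 h with compound or vehicle. Lysates immunoblotted with anti-H2AX S139ph, and β-actin served as the control. Relative levels were obtained by densitometric scanning; means ± SD of three separate experiments.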

Series [11] in a line: Cytotoxicity against rat IEC-18 cells assessed as survival at 5 uM after 48 hrs by MTT assay. Type of series: cell-based. Conditions: iec-18, 48 h. A digest of the protocol: as §2
The nature of series [12]: Acute toxicity in ICR mouse assessed as survival rate at 375 mg/kg, ip measured on day 14. Type of series: organism-based. As to conditions: in vivo. A digest of the protocol: as §1
Series [13] concerns Mus musculus. Briefly: Acute toxicity in ICR mouse assessed as body weight change at 240 mg/kg, ip measured for 14 days. As to conditions: in vivo, 336 h. It is filed as organism-based. A digest of the protocol:
as §1

The subject of series [14] is Mus musculus. Description: Acute toxicity in ICR mouse assessed as abnormality in drinking at 240 mg/kg, ip measured for 14 days. As to conditions: in vivo, 336 h. Type of series: organism-based. The gist of the method: as §1
In series [15] the test system is Mus musculus. Briefly: Toxicity in BALB/c mouse xenografted with human HCT116 cells assessed as body weight change at 90 mg/kg, po measured twice per week over 22 days. Type of series: organism-based, HCT-116. Conditions: in vivo, 528 h.
A short description of series [16]: Upregulation of Bax expression in human HCT116 cells after 48 hrs by western blot analysis. It is filed as functional, cell-based. As to conditions: HCT-116. The gist of the method: as §3

Active and inactive are the calls of the source. No cut-off for these calls is given here.

Cellular tumor antigen p53 (Homo sapiens), sequence (P04637 whole entry, looked up): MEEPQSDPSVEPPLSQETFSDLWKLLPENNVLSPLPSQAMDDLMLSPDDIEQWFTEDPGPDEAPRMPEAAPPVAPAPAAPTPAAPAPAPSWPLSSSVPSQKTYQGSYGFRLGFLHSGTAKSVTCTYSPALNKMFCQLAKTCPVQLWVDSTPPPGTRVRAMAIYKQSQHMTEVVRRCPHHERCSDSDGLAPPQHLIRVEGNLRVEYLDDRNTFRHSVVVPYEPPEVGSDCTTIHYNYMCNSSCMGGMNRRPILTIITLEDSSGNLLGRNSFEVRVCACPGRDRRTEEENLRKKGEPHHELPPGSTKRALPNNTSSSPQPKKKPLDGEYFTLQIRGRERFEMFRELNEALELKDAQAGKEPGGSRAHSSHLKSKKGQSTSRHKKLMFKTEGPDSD
Histone deacetylase 1, sequence (Q13547 whole entry): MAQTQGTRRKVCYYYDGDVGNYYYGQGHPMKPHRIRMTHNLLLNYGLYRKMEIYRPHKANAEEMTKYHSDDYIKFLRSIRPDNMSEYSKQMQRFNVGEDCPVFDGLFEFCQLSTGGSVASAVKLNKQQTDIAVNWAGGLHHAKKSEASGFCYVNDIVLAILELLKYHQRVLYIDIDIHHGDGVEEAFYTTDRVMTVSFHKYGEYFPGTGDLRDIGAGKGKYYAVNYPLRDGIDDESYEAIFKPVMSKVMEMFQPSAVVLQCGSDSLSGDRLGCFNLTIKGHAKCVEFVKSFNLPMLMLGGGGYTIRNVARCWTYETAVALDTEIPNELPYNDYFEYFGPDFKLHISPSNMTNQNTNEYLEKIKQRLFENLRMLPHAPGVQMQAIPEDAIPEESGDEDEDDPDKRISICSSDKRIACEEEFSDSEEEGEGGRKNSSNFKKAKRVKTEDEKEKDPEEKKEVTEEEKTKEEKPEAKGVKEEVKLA

A word on the GI50: it is the concentration at which growth is held to half of that of the control. The IC50 is the concentration at which inhibition is half-maximal. Take `COc1ccc(-c2nc(NC(=O)NCCCC(=O)NO)cc3c2[nH]c2ccccc23)cc1`: the Activity result is “Non-toxic” in the series with Mus musculus [1]; “Non-toxic” with Mus musculus [2]; “Dose-dependent effect” in series [4]; “Non-toxic” in the series on Mus musculus [7]; “Non-toxic” in the series on Mus musculus [9]; “Non-toxic” in series [11]. Moreover, the Activity entry with Mus musculus [13] was “Non-toxic”; in the series with Mus musculus [14] it was “Non-toxic”; in the series on Mus musculus [15], “Non-toxic”; in series [16] it was “Dose-dependent effect”. Moreover, the RatioGI50 in the series on HCT-116 [3] was 5. The GI50 at 48 h in series [5] worked out at 5.46 µM. Further, the IC50 was found to be 0.026 µM on Histone deacetylase 1 and 1.16 µM in the series with SW480. Also, the result (in the series with HCT-116 [6]; in [8]; in the series on HCT-116 [10]) was Active. The survival at 14 day in series [12] is 70%.

The values are drawn from ChEMBL document CHEMBL3745678, “Novel β-Carboline/Hydroxamic Acid Hybrids Targeting Both Histone Deacetylase and DNA Display High Anticancer Activity via Regulation of the p53 Signaling Pathway” (J Med Chem, 2015).
